Assay results as given in paper PMC2804273 (Journal of Medicinal Chemistry, 2009).

Tested on: BSF T. brucei brucei strain Lister 427
Assay: Alamar blue viability test, cytotoxicity against cultured parasites
Format: cell-based, Trypanosoma brucei brucei
Conditions: ED50 determined in the presence of sub-ED50 MTX (0.5-2.5 μM)
How it was run: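 Bloodstream-form T. brucei brucei Lister 427, grown at 37 °C and 5% CO2 in HMI-9 with 10% fetal calf serum, high folate left unreduced, and neomycin pressure to keep T7 polymerase and tetracycline repressor. […] Values are mean ± std dev (n = 4). Synergy was judged by comparing the area under the slope with half the product of the two ED50 values.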

| SMILES | Interaction in combination with MTX (synergy) |
| --- | --- |
| N#Cc1c(-c2ccc3c(c2)OCO3)[nH]c2nc(N)[nH]c(=O)c12 [compound 13] | acts synergistically |
| CCc1nc(N)nc(N)c1-c1ccc(Cl)cc1 [PYR, pyrimethamine] | does not act synergistically |
